Results from ChEMBL document CHEMBL1671635, “Effect of protein binding on the pharmacological activity of highly bound antibiotics” (Antimicrob Agents Chemother, 2008).
Converted amounts (≈) assume the structure as drawn. The source made the active and inactive calls. The rule behind the calls is not given here.

Columns and labels:
[1] = test system: Plasma; experiment: Plasma protein binding in human at 400 ug/ml; type: ADME, cell-free
[2] = target: T1, Albumin (Bos taurus, UniProt P02769); experiment: Binding affinity to pooled adult bovine serum albumin; type: ADME; settings: cattle, read-out: PB (converted)
T1 sequence (P02769 whole entry, the tested form may be a part): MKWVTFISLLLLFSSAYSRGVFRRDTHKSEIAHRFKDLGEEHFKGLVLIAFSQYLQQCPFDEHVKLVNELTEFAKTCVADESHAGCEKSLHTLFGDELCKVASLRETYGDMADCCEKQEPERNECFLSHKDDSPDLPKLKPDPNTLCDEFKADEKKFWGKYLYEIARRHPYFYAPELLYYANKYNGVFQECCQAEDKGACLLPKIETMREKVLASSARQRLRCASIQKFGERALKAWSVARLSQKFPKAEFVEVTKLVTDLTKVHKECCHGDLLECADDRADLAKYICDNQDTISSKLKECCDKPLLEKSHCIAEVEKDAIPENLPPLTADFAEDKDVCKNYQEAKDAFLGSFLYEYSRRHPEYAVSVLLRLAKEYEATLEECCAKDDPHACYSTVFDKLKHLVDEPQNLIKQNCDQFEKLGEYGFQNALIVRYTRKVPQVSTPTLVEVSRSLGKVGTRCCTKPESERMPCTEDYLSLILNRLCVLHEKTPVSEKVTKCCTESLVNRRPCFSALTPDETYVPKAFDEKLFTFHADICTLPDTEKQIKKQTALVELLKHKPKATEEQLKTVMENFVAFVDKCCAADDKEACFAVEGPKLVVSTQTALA
In short: (§1)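 In vitro microdialysis at 20, 40, 80, 160 and 320 μg/ml drug, in triplicate, at 37°C. Matrices were THB with 40 g/liter BSA or HSA, pooled adult bovine serum, or untreated pooled human plasma. Probes were perfused with lactated Ringer at 2.0 μl/min, with recovery set in Ringer alone. Samples were taken over a 30-min period and assayed by HPLC-UV. Binding = 1 − dialysate/(recovery × total).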

[3] = Plasma protein binding in human at < 100 ug/ml; type: ADME, cell-free; settings: read-out: PPB (converted)
[4] = target: T1, Albumin; experiment: Binding affinity to bovine serum albumin in THB medium containing 40 g/L BSA; type: ADME; settings: cattle, bovine serum albumin (40 g/L) in THB medium; read-out: PB (converted); in short: as §1
[5] = test system: Plasma; experiment: Protein binding in pooled human plasma by microdialysis; type: ADME, cell-free; in short: as §1
[6] = target: Albumin (Homo sapiens, UniProt P02768); experiment: Binding affinity to human serum albumin in THB medium containing 40 g/L HSA; type: ADME; settings: human serum albumin (40 g/L) in THB medium, read-out: PB (converted); in short: as §1
Albumin (Homo sapiens, UniProt P02768), sequence (P02768 whole entry): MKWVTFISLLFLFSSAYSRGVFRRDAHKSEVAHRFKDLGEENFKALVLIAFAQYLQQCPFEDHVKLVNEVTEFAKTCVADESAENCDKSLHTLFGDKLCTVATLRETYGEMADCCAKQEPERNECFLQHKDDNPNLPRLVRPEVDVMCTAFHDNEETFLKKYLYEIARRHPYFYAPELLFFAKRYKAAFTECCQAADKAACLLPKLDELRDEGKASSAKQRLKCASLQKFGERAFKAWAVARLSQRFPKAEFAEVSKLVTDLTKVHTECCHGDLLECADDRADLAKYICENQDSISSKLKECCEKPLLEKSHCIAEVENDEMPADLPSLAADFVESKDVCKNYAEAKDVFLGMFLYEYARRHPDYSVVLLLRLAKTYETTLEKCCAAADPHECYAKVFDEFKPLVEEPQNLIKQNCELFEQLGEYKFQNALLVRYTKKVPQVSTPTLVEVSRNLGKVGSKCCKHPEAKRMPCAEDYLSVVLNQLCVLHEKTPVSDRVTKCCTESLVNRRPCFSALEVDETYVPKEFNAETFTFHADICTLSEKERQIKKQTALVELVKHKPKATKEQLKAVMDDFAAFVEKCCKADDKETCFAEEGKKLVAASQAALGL

[7] = Plasma protein binding in healthy human 1t […], iv administered as single dose by LC-MS-MS method; type: ADME, organism-based; settings: read-out: PPB (converted)
[8] = test system: Streptococcus pneumoniae; experiment: Bactericidal activity against penicillin-sensitive Streptococcus pneumoniae ATCC 6303 at 8 times MIC after 24 hrs by time kill analysis; type: functional, organism-based
[9] = test system: Streptococcus pneumoniae; experiment: Bactericidal activity against penicillin-sensitive Streptococcus pneumoniae ATCC 6303 at 8 times MIC after 6 hrs by time kill analysis in presence of 40 g/L bovine serum albumin
[10] = test system: Escherichia coli; experiment: Bactericidal activity against Escherichia coli ATCC 25922 at 8 times MIC after 24 hrs by time kill analysis; type: functional, organism-based
[11] = test system: Escherichia coli; experiment: Antimicrobial activity against Escherichia coli ATCC 25922 in presence of bovine serum albumin; type: functional, organism-based
In short: (§2)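 Broth macrodilution, serial twofold dilutions, run per CLSI guidelines. Media were MHB (E. coli) or THB (S. pneumoniae), used with or without 40 g/liter BSA or HSA; supplemented broth was 0.2-μm filtered and adjusted to pH 7.4. Inoculum came from overnight 5% sheep blood agar colonies set to 0.5 McFarland in saline and diluted in broth to ~5 × 10⁵ CFU/ml. Six determinations; values reported as modes.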

[12] = test system: Escherichia coli; experiment: Antimicrobial activity against Escherichia coli ATCC 25922 by in presence of human serum albumin; type: functional, organism-based; in short: as §2
[13] = test system: Escherichia coli; experiment: Antimicrobial activity against Escherichia coli ATCC 25922 by serial dilution twofold broth microdilution method; type: functional; settings: in the assay text read “macrodilution” for “microdilution”; in short: as §2
[14] = test system: Streptococcus pneumoniae; experiment: Antimicrobial activity against penicillin-sensitive Streptococcus pneumoniae ATCC 6303 in presence of bovine serum albumin; type: functional, organism-based; in short: as §2
[15] = test system: Streptococcus pneumoniae; experiment: Antimicrobial activity against penicillin-sensitive Streptococcus pneumoniae ATCC 6303 by serial dilution twofold broth microdilution method in presence of 40 g/L human serum albumin; type: functional; settings: in the assay text read “macrodilution” for “microdilution”; in short: as §2
[16] = test system: Streptococcus pneumoniae; experiment: Antimicrobial activity against penicillin-sensitive Streptococcus pneumoniae ATCC 6303 assessed as growth rate constant; type: functional
In short: (§3)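 Constant-concentration time-kill curves, 6 h, in triplicate. […] Inoculum of ~5 × 10⁵ CFU/ml was grown 2 h before drug was added. Samples taken 0–6 h were counted by droplet plating after 20–24 h at 37°C. A two-compartment model (susceptible plus persister cells) was fitted simultaneously across conditions to obtain growth and maximal kill rate constants.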

[17] = test system: Escherichia coli; experiment: Antimicrobial activity against Escherichia coli ATCC 25922 assessed as maximum killing rate constant; type: functional; in short: as §3
[18] = test system: Escherichia coli; experiment: Bactericidal activity against Escherichia coli ATCC 25922 at 8 times MIC after 6 hrs by time kill analysis in presence of 40 g/L bovine serum albumin
[19] = test system: Streptococcus pneumoniae; experiment: Antimicrobial activity against penicillin-sensitive Streptococcus pneumoniae ATCC 6303 by serial dilution twofold broth microdilution method in presence of 40 g/L bovine serum albumin; type: functional; settings: in the assay text read “macrodilution” for “microdilution”; in short: as §2
[20] = test system: Streptococcus pneumoniae; experiment: Antimicrobial activity against penicillin-sensitive Streptococcus pneumoniae ATCC 6303 by serial dilution twofold broth microdilution method; type: functional; settings: in the assay text read “macrodilution” for “microdilution”; in short: as §2
[21] = test system: Escherichia coli; experiment: Bactericidal activity against Escherichia coli ATCC 25922 at 8 times MIC after 24 hrs by time kill analysis in presence of 40 g/L human serum albumin; type: functional, organism-based
[22] = test system: Escherichia coli; experiment: Antimicrobial activity against Escherichia coli ATCC 25922 by serial dilution twofold broth microdilution method in presence of 40 g/L bovine serum albumin; type: functional; settings: in the assay text read “macrodilution” for “microdilution”; in short: as §2
[23] = test system: Streptococcus pneumoniae; experiment: Antimicrobial activity against penicillin-sensitive Streptococcus pneumoniae ATCC 6303; type: functional, organism-based; in short: as §2
[24] = test system: Escherichia coli; experiment: Antimicrobial activity against Escherichia coli ATCC 25922 by serial dilution twofold broth macrodilution method in presence of 40 g/L human serum albumin
[25] = test system: Streptococcus pneumoniae; experiment: Antimicrobial activity against penicillin-sensitive Streptococcus pneumoniae ATCC 6303 in presence of human serum albumin; type: functional, organism-based; in short: as §2
[26] = test system: Streptococcus pneumoniae; experiment: Antimicrobial activity against penicillin-sensitive Streptococcus pneumoniae ATCC 6303 assessed as maximum killing rate constant; type: functional; in short: as §3
[27] = test system: Escherichia coli; experiment: Antimicrobial activity against Escherichia coli ATCC 25922; type: functional, organism-based; in short: as §2
[28] = test system: Escherichia coli; experiment: Antimicrobial activity against Escherichia coli ATCC 25922 assessed as growth rate constant; type: functional; in short: as §3
[29] = test system: Streptococcus pneumoniae; experiment: Bactericidal activity against penicillin-sensitive Streptococcus pneumoniae ATCC 6303 at 8 times MIC after 24 hrs by time kill analysis in presence of 40 g/L human serum albumin; type: functional, organism-based

CO/N=C(\C(=O)N[C@@H]1C(=O)N2C(C(=O)O)=C(CSc3nc(=O)c(=O)[nH]n3C)CS[C@H]12)c1csc(N)n1 [CEFTRIAXONE]
PPB [1]: 60% | fraction unbound [2]: 0.693 | fraction unbound [3]: 0.1 | fraction unbound [4]: 0.798 | PPB [5]: 76.8% | fraction unbound [6]: 0.431 | fraction unbound [7]: 0.17

CO/N=C(\C(=O)N[C@@H]1C(=O)N2C(C(=O)O)=C(CSc3nc(=O)c(O)nn3C)CS[C@H]12)c1csc(N)n1 [CEFTRIAXONE]
Activity [8]: Active | Activity [9]: inactive | Activity [10]: Active | EC50 [11]: 0.057 µg/mL | EC50 [12]: 1.1 µg/mL | MIC [13]: 0.064 µg/mL (≈ 0.115 µM) | EC50 [14]: 0.015 µg/mL | MIC [15]: 0.16 µg/mL | Ks [16]: 1.56 h⁻¹ | Kkmax [17]: 6.34 h⁻¹ | Activity [18]: inactive | MIC [19]: 0.02 µg/mL | MIC [20]: 0.01 µg/mL (≈ 0.018 µM) | Activity [21]: inactive | MIC [22]: 0.064 µg/mL | EC50 [23]: 0.004 µg/mL (≈ 0.00721 µM) | MIC [24]: 2 µg/mL | EC50 [25]: 0.084 µg/mL | Kkmax [26]: 3.59 h⁻¹ | EC50 [27]: 0.027 µg/mL (≈ 0.0487 µM) | Ks [28]: 2.4 h⁻¹ | Activity [29]: inactive

C[C@@H](O)[C@H]1C(=O)N2C(C(=O)O)=C(S[C@@H]3CN[C@H](C(=O)Nc4cccc(C(=O)O)c4)C3)[C@H](C)[C@H]12 [ERTAPENEM]
Activity [8]: Active | fraction unbound [2]: 0.617 | Activity [10]: Active | EC50 [11]: 0.02 µg/mL | EC50 [12]: 0.014 µg/mL | MIC [13]: 0.015 µg/mL (≈ 0.0315 µM) | EC50 [14]: 0.01 µg/mL | MIC [15]: 0.025 µg/mL | Ks [16]: 2.28 h⁻¹ | Kkmax [17]: 6.02 h⁻¹ | MIC [19]: 0.025 µg/mL | fraction unbound [4]: 0.876 | MIC [20]: 0.025 µg/mL (≈ 0.0526 µM) | MIC [22]: 0.015 µg/mL | EC50 [23]: 0.01 µg/mL (≈ 0.021 µM) | PPB [5]: 73.8% | MIC [24]: 0.03 µg/mL | EC50 [25]: 0.019 µg/mL | fraction unbound [6]: 0.822 | Kkmax [26]: 3.28 h⁻¹ | EC50 [27]: 0.01 µg/mL (≈ 0.021 µM) | Ks [28]: 2.76 h⁻¹ | fraction unbound [7]: 0.16
